Published values from different studies.
Protocols differ between the studies behind these lines.
ABCB1: ATP-dependent translocase ABCB1 (ABCB1, Homo sapiens, UniProt P08183)
SLC47A2: Multidrug and toxin extrusion protein 2 (SLC47A2, Homo sapiens, UniProt Q86VL8)

SMILES	target	test	system	setting	measurement	value
CCc1cc(/C(C)=N/OCc2ccc(C3CCCCC3)c(C(F)(F)F)c2)ccc1CN1CC(C(=O)O)C1	Cytochrome P450 2A6 (CYP2A6, Homo sapiens, UniProt P11509)	enzyme activity, inhibitor	human, liver microsomes	200 µM, 20 min	inhibition	30.6%
C=C[C@H]1C[N@@]2CC[C@H]1C[C@@H]2[C@@H](O)c1ccnc2ccc(OC)cc12	ABCB1	–	MDCK-MDR1	5 µM	Papp B→A	40.6 ×10⁻⁶ cm/s
CN/C(=N/CCSCc1nc[nH]c1C)NC#N	SLC47A2	transporter uptake, inhibitor	HEK293	100 µM, 2 min	inhibition	76%
Nc1nc(NC2CC2)c2ncn([C@H]3C=C[C@@H](CO)C3)c2n1	SLC47A2	transporter uptake, inhibitor	–	–	IC50	> 500 µM
O=C(O)CSc1nnc(Br)n1-c1ccc(C2CC2)c2ccccc12	SLC47A2	transporter uptake, inhibitor	HEK293	10 µM, 2 min	inhibition	-16%
C[C@]12CCCN1CC1=NNC(=O)c3cc(F)cc4[nH]c2c1c34	ABCB1	–	MDCK-MDR1	10 µM	Papp B→A	41.2 ×10⁻⁶ cm/s
C[C@H]1O[C@@H](O[C@H]2[C@@H](O)C[C@H](O[C@H]3[C@@H](O)C[C@H](O[C@H]4CC[C@@]5(C)[C@H](CC[C@@H]6[C@@H]5C[C@@H](O)[C@]5(C)[C@@H](C7=CC(=O)OC7)CC[C@]65O)C4)O[C@@H]3C)O[C@@H]2C)C[C@H](O)[C@@H]1O	ABCB1	–	human, plasma	oral, 0.5 mg	Cmax	1.99 ng/mL
COCCc1ccc(OCC(O)CNC(C)C)cc1 (stereo not shown)	ABCB1	–	MDCK-MDR1	5 µM	efflux ratio	0.981
CCOc1cc2ncc(C#N)c(Nc3ccc(OCc4ccccn4)c(Cl)c3)c2cc1NC(=O)/C=C/CN(C)C	ABCB1	–	MDCK-MDR1, Caco-2	1 µM, 1 h, pH 7.4	efflux ratio	6.37
CC1(C)CCC2(CC1)N[C@@H](C(=O)N[C@@H]1CC[C@@H](C(N)=O)OC1)[C@H](c1ccnc(Cl)c1F)[C@]21C(=O)Nc2cc(Cl)ccc21	ABCB1	–	Caco-2	3 µM, 2 h	efflux ratio	14.1
